Test results from ChEMBL document CHEMBL5724801, “EUbOPEN Chemogenomics Library - Multiplex” (2024).
“And” between values parts separate entries of the source, which are not always exact repeats. Equal entries are not always repeated.

Tested on: Fibroblast
Experiment: Multiplex assay against human fibroblast
Format: toxicity, cell-based
In short: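 With compound added, live cells were imaged on a CQ1 microscope at 37°C and 5% CO2; staining with Hoechst33342, BioTracker Green Microtubule Cytoskeleton Dye, MitoTracker Red and Annexin V Alexa Fluor 680 had been done at seeding. The CellPathfinder machine-learning gating scheme split cells into Hoechst high-intensity objects or normal cells, normal cells into healthy, pyknosed or fragmented nuclei, and pyknosed cells into mitotic or apoptotic. The tubulin, mitochondrial-mass and membrane-permeability phenotypes are per cents of healthy-nucleus cells.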

[1] = 12 h, 1 µM, compound concentration 1 uM
[2] = 12 h, 10 µM, compound concentration 10 uM
[3] = 24 h, 1 µM, compound concentration 1 uM
[4] = 24 h, 10 µM, compound concentration 10 uM
[5] = 48 h, 1 µM, compound concentration 1 uM
[6] = 48 h, 10 µM, compound concentration 10 uM

O=C(CCCc1ccccc1)Nc1nc2ccccc2c(=O)s1
Population Apoptotic (%) [1]: 58% and 34%
Population Fragmented Nuclei (%) [1]: 9% and 19%
Population Healthy Nuclei (%) [1]: 66% and 49%
Population Hoechst High Intensity Objects (%) [1]: 2% and 3%
Population Membrane Permeable-Phenotype (%) [1]: 0% and 9%
Population Mitochondria Different-Phenotype (%) [1]: 4% and 7%
Population Mitotic Cells (%) [1]: 41% and 65%
Population Normal (%) [1]: 97% and 96%
Population Pyknosed Nuclei (%) [1]: 23% and 31%
Population Tubulin-Different-Phenotype (%) [1]: 34% and 35%
Total Cell Count [1]: 127 and 135
Population Apoptotic (%) [2]: 51% and 31%
Population Fragmented Nuclei (%) [2]: 21% and 26%
Population Healthy Nuclei (%) [2]: 58% and 38%
Population Hoechst High Intensity Objects (%) [2]: 2% and 12%
Population Mitotic Cells (%) [2]: 48% and 68%
Population Normal (%) [2]: 97% and 87%
Population Pyknosed Nuclei (%) [2]: 20% and 35%
Population Tubulin-Different-Phenotype (%) [2]: 28% and 48%
Total Cell Count [2]: 147 and 133
Population Apoptotic (%) [3]: 50% and 42%
Population Fragmented Nuclei (%) [3]: 13% and 21%
Population Healthy Nuclei (%) [3]: 68% and 51%
Population Hoechst High Intensity Objects (%) [3]: 2% and 5%
Population Membrane Permeable-Phenotype (%) [3]: 0% and 4%
Population Mitochondria Different-Phenotype (%) [3]: 5% and 4%
Population Mitotic Cells (%) [3]: 50% and 57%
Population Normal (%) [3]: 97% and 94%
Population Pyknosed Nuclei (%) [3]: 18% and 26%
Population Tubulin-Different-Phenotype (%) [3]: 20% and 35%
Total Cell Count [3]: 147 and 131
Population Apoptotic (%) [4]: 46% and 53%
Population Fragmented Nuclei (%) [4]: 19% and 34%
Population Healthy Nuclei (%) [4]: 60% and 39%
Population Hoechst High Intensity Objects (%) [4]: 5%
Population Membrane Permeable-Phenotype (%) [4]: 0% and 18%
Population Mitotic Cells (%) [4]: 53% and 46%
Population Normal (%) [4]: 94%
Population Pyknosed Nuclei (%) [4]: 20% and 25%
Total Cell Count [4]: 135 and 134
Population Apoptotic (%) [5]: 59% and 42%
Population Fragmented Nuclei (%) [5]: 13% and 26%
Population Healthy Nuclei (%) [5]: 66% and 58%
Population Hoechst High Intensity Objects (%) [5]: 5% and 2%
Population Membrane Permeable-Phenotype (%) [5]: 1% and 4%
Population Mitochondria Different-Phenotype (%) [5]: 1% and 6%
Population Mitotic Cells (%) [5]: 40% and 57%
Population Normal (%) [5]: 94% and 97%
Population Pyknosed Nuclei (%) [5]: 19% and 15%
Population Tubulin-Different-Phenotype (%) [5]: 32% and 50%
Total Cell Count [5]: 146 and 127
Population Apoptotic (%) [6]: 58% and 77%
Population Fragmented Nuclei (%) [6]: 19% and 40%
Population Healthy Nuclei (%) [6]: 58% and 43%
Population Hoechst High Intensity Objects (%) [6]: 2% and 5%
Population Membrane Permeable-Phenotype (%) [6]: 1% and 10%
Population Mitotic Cells (%) [6]: 41% and 22%
Population Normal (%) [6]: 97% and 94%
Population Pyknosed Nuclei (%) [6]: 22% and 16%
Population Tubulin-Different-Phenotype (%) [6]: 26% and 73%
Total Cell Count [6]: 143 and 119

C[C@@H]1CC(=O)Nc2cccc(-c3ccc4c(c3)c(-c3cnn(C)c3)nn4C)c2N1
Population Apoptotic (%) [1]: 38%
Population Fragmented Nuclei (%) [1]: 20% and 26%
Population Healthy Nuclei (%) [1]: 63% and 47%
Population Hoechst High Intensity Objects (%) [1]: 1% and 5%
Population Membrane Permeable-Phenotype (%) [1]: 0% and 8%
Population Mitochondria Different-Phenotype (%) [1]: 4% and 12%
Population Mitotic Cells (%) [1]: 61%
Population Normal (%) [1]: 98% and 94%
Population Pyknosed Nuclei (%) [1]: 15% and 26%
Population Tubulin-Different-Phenotype (%) [1]: 31% and 51%
Total Cell Count [1]: 115 and 105
Population Apoptotic (%) [2]: 40% and 30%
Population Fragmented Nuclei (%) [2]: 17% and 11%
Population Healthy Nuclei (%) [2]: 65% and 58%
Population Hoechst High Intensity Objects (%) [2]: 5% and 6%
Population Membrane Permeable-Phenotype (%) [2]: 1% and 7%
Population Mitotic Cells (%) [2]: 59% and 69%
Population Normal (%) [2]: 94% and 93%
Population Pyknosed Nuclei (%) [2]: 17% and 30%
Population Tubulin-Different-Phenotype (%) [2]: 63% and 68%
Total Cell Count [2]: 161 and 126
Population Apoptotic (%) [3]: 57% and 35%
Population Fragmented Nuclei (%) [3]: 16% and 29%
Population Healthy Nuclei (%) [3]: 67% and 50%
Population Hoechst High Intensity Objects (%) [3]: 2% and 7%
Population Membrane Permeable-Phenotype (%) [3]: 2% and 11%
Population Mitochondria Different-Phenotype (%) [3]: 5% and 9%
Population Mitotic Cells (%) [3]: 42% and 65%
Population Normal (%) [3]: 97% and 92%
Population Pyknosed Nuclei (%) [3]: 15% and 19%
Population Tubulin-Different-Phenotype (%) [3]: 33% and 60%
Total Cell Count [3]: 122 and 112
Population Apoptotic (%) [4]: 75% and 42%
Population Fragmented Nuclei (%) [4]: 19% and 13%
Population Healthy Nuclei (%) [4]: 69% and 57%
Population Hoechst High Intensity Objects (%) [4]: 10% and 5%
Population Membrane Permeable-Phenotype (%) [4]: 0% and 1%
Population Mitotic Cells (%) [4]: 25% and 57%
Population Normal (%) [4]: 89% and 94%
Population Pyknosed Nuclei (%) [4]: 11% and 29%
Population Tubulin-Different-Phenotype (%) [4]: 66% and 76%
Total Cell Count [4]: 158 and 119
Population Apoptotic (%) [5]: 50% and 30%
Population Fragmented Nuclei (%) [5]: 25% and 36%
Population Healthy Nuclei (%) [5]: 60% and 50%
Population Hoechst High Intensity Objects (%) [5]: 5% and 2%
Population Mitochondria Different-Phenotype (%) [5]: 6% and 8%
Population Mitotic Cells (%) [5]: 50% and 69%
Population Normal (%) [5]: 94% and 97%
Population Pyknosed Nuclei (%) [5]: 14% and 13%
Population Tubulin-Different-Phenotype (%) [5]: 21% and 60%
Total Cell Count [5]: 114 and 102
Population Apoptotic (%) [6]: 92% and 60%
Population Fragmented Nuclei (%) [6]: 17%
Population Healthy Nuclei (%) [6]: 73% and 62%
Population Hoechst High Intensity Objects (%) [6]: 3% and 4%
Population Membrane Permeable-Phenotype (%) [6]: 0% and 6%
Population Normal (%) [6]: 96% and 95%
Population Pyknosed Nuclei (%) [6]: 8% and 19%
Population Tubulin-Different-Phenotype (%) [6]: 68% and 69%
Total Cell Count [6]: 162 and 122
